Values after ≈ are worked out from the molar mass of the structure shown.
Experiments:
Assay type in all cases: functional
Cryptococcus neoformans [1] = experiment: Antifungal activity against Cryptococcus neoformans IM 972724 clinical isolate after 48 hrs by broth microdilution method; conditions: IM 972724, 48 h; for MIC: read-out: MIC100
Procedure, shortened: (§1)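 Clinical isolates from the Malbrán Institute were grown on Sabouraud-chloramphenicol agar for 48 h at 30 °C, kept on Sabouraud-dextrose agar and subcultured every 15 days. M27-A3 RPMI-1640 microdilution used 1–5 × 10^3 CFU/mL, 48 h at 30 °C, OD405 read, triplicate. Endpoints MIC100, MIC80 and MIC50 were taken from % inhibition dose-response curves.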

Cryptococcus neoformans [2] = experiment: Antifungal activity against Cryptococcus neoformans IM 031631 clinical isolate after 48 hrs by broth microdilution method; conditions: IM 031631, 48 h; for MIC: read-out: MIC100; procedure, shortened: as §1
Cryptococcus neoformans [3] = experiment: Antifungal activity against Cryptococcus neoformans IM 983040 clinical isolate after 48 hrs by broth microdilution method; conditions: IM 983040, 48 h; for MIC: read-out: MIC100; procedure, shortened: as §1
Cryptococcus neoformans [4] = experiment: Antifungal activity against Cryptococcus neoformans ATCC 32264 after 48 hrs by broth microdilution method; conditions: ATCC 32264, 48 h; for MIC: read-out: MIC100
Cryptococcus neoformans [5] = experiment: Antifungal activity against Cryptococcus neoformans IM 042074 clinical isolate after 48 hrs by broth microdilution method; conditions: IM 042074, 48 h; for MIC: read-out: MIC100; procedure, shortened: as §1
Cryptococcus neoformans [6] = experiment: Antifungal activity against Cryptococcus neoformans IM 983036 clinical isolate after 48 hrs by broth microdilution method; conditions: IM 983036, 48 h; for MIC: read-out: MIC100; procedure, shortened: as §1
Cryptococcus neoformans [7] = experiment: Antifungal activity against Cryptococcus neoformans IM 961951 clinical isolate after 48 hrs by broth microdilution method; conditions: IM 961951, 48 h; for MIC: read-out: MIC100; procedure, shortened: as §1
Cryptococcus neoformans [8] = experiment: Antifungal activity against Cryptococcus neoformans IM 972751 clinical isolate after 48 hrs by broth microdilution method; conditions: IM 972751, 48 h; for MIC: read-out: MIC100; procedure, shortened: as §1
Cryptococcus neoformans [9] = experiment: Antifungal activity against Cryptococcus neoformans ATCC 32264 assessed as growth inhibition at 31.25 ug/ml after 48 hrs by broth microdilution method; conditions: ATCC 32264, 48 h
Procedure, shortened: (§2)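 CLSI M27-A3 broth microdilution in RPMI-1640. Compound stocks were made in DMSO (final at most 1%) and tested at final levels of 250 to 0.98. Inoculum was 1–5 × 10^3 CFU/mL, incubated 48 h at 30 °C in a moist, dark chamber. Growth and sterility control wells were included.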

Cryptococcus neoformans [10] = experiment: Antifungal activity against Cryptococcus neoformans ATCC 32264 assessed as growth inhibition at 7.81 ug/ml after 48 hrs by broth microdilution method; conditions: ATCC 32264, 48 h; procedure, shortened: as §2
Cryptococcus neoformans [11] = experiment: Antifungal activity against Cryptococcus neoformans IM 00319 clinical isolate after 48 hrs by broth microdilution method; conditions: IM 00319, 48 h
Procedure, shortened: (§3)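 Clinical isolates from the Malbrán Institute were grown on Sabouraud-chloramphenicol agar for 48 h at 30 °C, kept on Sabouraud-dextrose agar and subcultured every 15 days. Endpoints MIC100, MIC80 and MIC50 were taken from % inhibition dose-response curves.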

Candida albicans [12] = experiment: Antifungal activity against Candida albicans ATCC 10231 assessed as growth inhibition at 125 ug/ml after 48 hrs by broth microdilution method; conditions: ATCC 10231, 48 h; procedure, shortened: as §2
Cryptococcus neoformans [13] = experiment: Antifungal activity against Cryptococcus neoformans IM 052470 clinical isolate after 48 hrs by broth microdilution method; conditions: IM 052470, 48 h; procedure, shortened: as §3
Candida albicans [14] = experiment: Antifungal activity against Candida albicans ATCC 10231 assessed as growth inhibition at 7.81 ug/ml after 48 hrs by broth microdilution method; conditions: ATCC 10231, 48 h; procedure, shortened: as §2
Cryptococcus neoformans [15] = experiment: Antifungal activity against Cryptococcus neoformans ATCC 32264 assessed as growth inhibition at 125 ug/ml after 48 hrs by broth microdilution method; conditions: ATCC 32264, 48 h; procedure, shortened: as §2
Cryptococcus neoformans [16] = experiment: Antifungal activity against Cryptococcus neoformans ATCC 32264 assessed as growth inhibition at 3.9 ug/ml after 48 hrs by broth microdilution method; conditions: ATCC 32264, 48 h; procedure, shortened: as §2
Candida albicans [17] = experiment: Antifungal activity against Candida albicans ATCC 10231 assessed as growth inhibition at 62.5 ug/ml after 48 hrs by broth microdilution method; conditions: ATCC 10231, 48 h; procedure, shortened: as §2
Cryptococcus neoformans [18] = experiment: Antifungal activity against Cryptococcus neoformans IM 031706 clinical isolate after 48 hrs by broth microdilution method; conditions: IM 031706, 48 h; procedure, shortened: as §3
Cryptococcus neoformans [19] = experiment: Antifungal activity against Cryptococcus neoformans ATCC 32264 assessed as growth inhibition at 250 ug/ml after 48 hrs by broth microdilution method; conditions: ATCC 32264, 48 h; procedure, shortened: as §2
Cryptococcus neoformans [20] = experiment: Antifungal activity against Cryptococcus neoformans ATCC 32264 assessed as growth inhibition at 15.62 ug/ml after 48 hrs by broth microdilution method; conditions: ATCC 32264, 48 h; procedure, shortened: as §2
Candida albicans [21] = experiment: Antifungal activity against Candida albicans ATCC 10231 assessed as growth inhibition at 15.62 ug/ml after 48 hrs by broth microdilution method; conditions: ATCC 10231, 48 h; procedure, shortened: as §2
Candida albicans [22] = experiment: Antifungal activity against Candida albicans ATCC 10231 assessed as growth inhibition at 31.25 ug/ml after 48 hrs by broth microdilution method; conditions: ATCC 10231, 48 h; procedure, shortened: as §2
Candida albicans [23] = experiment: Antifungal activity against Candida albicans ATCC 10231 assessed as growth inhibition at 3.9 ug/ml after 48 hrs by broth microdilution method; conditions: ATCC 10231, 48 h; procedure, shortened: as §2
Cryptococcus neoformans [24] = experiment: Antifungal activity against Cryptococcus neoformans ATCC 32264 assessed as growth inhibition at 62.5 ug/ml after 48 hrs by broth microdilution method; conditions: ATCC 32264, 48 h; procedure, shortened: as §2
Candida albicans [25] = experiment: Antifungal activity against Candida albicans ATCC 10231 assessed as growth inhibition at 250 ug/ml after 48 hrs by broth microdilution method; conditions: ATCC 10231, 48 h; procedure, shortened: as §2

C[C@@H]1[C@H](O)[C@@H](C)/C=C/C=C/C=C/C=C/C=C/C=C/C=C/[C@H](O[C@@H]2O[C@H](C)[C@@H](O)[C@H](N)[C@@H]2O)C[C@@H]2O[C@](O)(C[C@@H](O)C[C@@H](O)[C@H](O)CC[C@@H](O)C[C@@H](O)CC(=O)O[C@H]1C)C[C@H](O)[C@H]2C(=O)O [AMPHOTERICIN B]
MIC (Cryptococcus neoformans [1]): 0.25 µg/mL (≈ 0.271 µM)
MIC (Cryptococcus neoformans [2]): 0.12 µg/mL (≈ 0.13 µM)
MIC (Cryptococcus neoformans [3]): 0.25 µg/mL (≈ 0.271 µM)
MIC (Cryptococcus neoformans [4]): 0.12 µg/mL (≈ 0.13 µM)
MIC (Cryptococcus neoformans [5]): 0.12 µg/mL (≈ 0.13 µM)
MIC (Cryptococcus neoformans [6]): 0.25 µg/mL (≈ 0.271 µM)
MIC (Cryptococcus neoformans [7]): 1 µg/mL (≈ 1.08 µM)
MIC (Cryptococcus neoformans [8]): 1 µg/mL (≈ 1.08 µM)

Nc1nc(N)c2c(n1)NC(c1sc(Cl)nc1Cl)CC(c1ccccc1)=N2 (stereo not given)
inhibition at 31.25 µg/mL (Cryptococcus neoformans [9]): 7%
inhibition at 7.81 µg/mL (Cryptococcus neoformans [10]): 0%
MFC (Cryptococcus neoformans [1]): 31.2 µg/mL (≈ 76.8 µM)
MIC50 (Cryptococcus neoformans [1]): 15.6 µg/mL (≈ 38.4 µM)
MIC80 (Cryptococcus neoformans [1]): 31.2 µg/mL (≈ 76.8 µM)
MIC (Cryptococcus neoformans [1]): 31.2 µg/mL (≈ 76.8 µM)
MFC (Cryptococcus neoformans [11]): 62.5 µg/mL (≈ 154 µM)
MIC50 (Cryptococcus neoformans [11]): 31.2 µg/mL (≈ 76.8 µM)
MIC80 (Cryptococcus neoformans [11]): 31.2 µg/mL (≈ 76.8 µM)
MIC (Cryptococcus neoformans [11]; read-out: MIC100): 62.5 µg/mL (≈ 154 µM)
inhibition at 125 µg/mL (Candida albicans [12]): 100%
MFC (Cryptococcus neoformans [2]): 62.5 µg/mL (≈ 154 µM)
MIC50 (Cryptococcus neoformans [2]): 31.2 µg/mL (≈ 76.8 µM)
MIC80 (Cryptococcus neoformans [2]): 31.2 µg/mL (≈ 76.8 µM)
MIC (Cryptococcus neoformans [2]): 62.5 µg/mL (≈ 154 µM)
MFC (Cryptococcus neoformans [13]): 62.5 µg/mL (≈ 154 µM)
MIC50 (Cryptococcus neoformans [13]): 7.8 µg/mL (≈ 19.2 µM)
MIC80 (Cryptococcus neoformans [13]): 31.2 µg/mL (≈ 76.8 µM)
MIC (Cryptococcus neoformans [13]; read-out: MIC100): 62.5 µg/mL (≈ 154 µM)
inhibition at 7.81 µg/mL (Candida albicans [14]): 21.5%
MFC (Cryptococcus neoformans [3]): 62.5 µg/mL (≈ 154 µM)
MIC50 (Cryptococcus neoformans [3]): 7.8 µg/mL (≈ 19.2 µM)
MIC80 (Cryptococcus neoformans [3]): 31.2 µg/mL (≈ 76.8 µM)
MIC (Cryptococcus neoformans [3]): 31.2 µg/mL (≈ 76.8 µM)
inhibition at 125 µg/mL (Cryptococcus neoformans [15]): 74.3%
MFC (Cryptococcus neoformans [4]): 31.2 µg/mL (≈ 76.8 µM)
MIC50 (Cryptococcus neoformans [4]): 15.6 µg/mL (≈ 38.4 µM)
MIC80 (Cryptococcus neoformans [4]): 31.2 µg/mL (≈ 76.8 µM)
MIC (Cryptococcus neoformans [4]): 31.2 µg/mL (≈ 76.8 µM)
MFC (Cryptococcus neoformans [5]): 62.5 µg/mL (≈ 154 µM)
MIC50 (Cryptococcus neoformans [5]): 15.6 µg/mL (≈ 38.4 µM)
MIC80 (Cryptococcus neoformans [5]): 31.2 µg/mL (≈ 76.8 µM)
MIC (Cryptococcus neoformans [5]): 31.2 µg/mL (≈ 76.8 µM)
inhibition at 3.9 µg/mL (Cryptococcus neoformans [16]): 0%
MFC (Cryptococcus neoformans [6]): 31.2 µg/mL (≈ 76.8 µM)
MIC50 (Cryptococcus neoformans [6]): 15.6 µg/mL (≈ 38.4 µM)
MIC80 (Cryptococcus neoformans [6]): 31.2 µg/mL (≈ 76.8 µM)
MIC (Cryptococcus neoformans [6]): 31.2 µg/mL (≈ 76.8 µM)
inhibition at 62.5 µg/mL (Candida albicans [17]): 100%
MFC (Cryptococcus neoformans [18]): 62.5 µg/mL (≈ 154 µM)
MIC50 (Cryptococcus neoformans [18]): 31.2 µg/mL (≈ 76.8 µM)
MIC80 (Cryptococcus neoformans [18]): 31.2 µg/mL (≈ 76.8 µM)
MIC (Cryptococcus neoformans [18]; read-out: MIC100): 62.5 µg/mL (≈ 154 µM)
MFC (Cryptococcus neoformans [7]): 31.2 µg/mL (≈ 76.8 µM)
MIC50 (Cryptococcus neoformans [7]): 15.6 µg/mL (≈ 38.4 µM)
MIC80 (Cryptococcus neoformans [7]): 31.2 µg/mL (≈ 76.8 µM)
MIC (Cryptococcus neoformans [7]): 31.2 µg/mL (≈ 76.8 µM)
inhibition at 250 µg/mL (Cryptococcus neoformans [19]): 100%
inhibition at 15.62 µg/mL (Cryptococcus neoformans [20]): 2.53%
inhibition at 15.62 µg/mL (Candida albicans [21]): 62%
inhibition at 31.25 µg/mL (Candida albicans [22]): 100%
inhibition at 3.9 µg/mL (Candida albicans [23]): 4.92%
inhibition at 62.5 µg/mL (Cryptococcus neoformans [24]): 21.8%
MFC (Cryptococcus neoformans [8]): 62.5 µg/mL (≈ 154 µM)
MIC50 (Cryptococcus neoformans [8]): 31.2 µg/mL (≈ 76.8 µM)
MIC80 (Cryptococcus neoformans [8]): 31.2 µg/mL (≈ 76.8 µM)
MIC (Cryptococcus neoformans [8]): 62.5 µg/mL (≈ 154 µM)
inhibition at 250 µg/mL (Candida albicans [25]): 100%

COc1cc(C2=Nc3c(N)nc(N)nc3NC(c3sc(Cl)nc3Cl)C2)cc(OC)c1OC (stereo not given)
inhibition at 31.25 µg/mL (Cryptococcus neoformans [9]): 7.09%
inhibition at 7.81 µg/mL (Cryptococcus neoformans [10]): 2.99%
inhibition at 125 µg/mL (Candida albicans [12]): 10.5%
inhibition at 7.81 µg/mL (Candida albicans [14]): 0%
inhibition at 125 µg/mL (Cryptococcus neoformans [15]): 27.2%
inhibition at 3.9 µg/mL (Cryptococcus neoformans [16]): 1.65%
inhibition at 62.5 µg/mL (Candida albicans [17]): 7.26%
inhibition at 250 µg/mL (Cryptococcus neoformans [19]): 77.5%
inhibition at 15.62 µg/mL (Cryptococcus neoformans [20]): 5.52%
inhibition at 15.62 µg/mL (Candida albicans [21]): 0%
inhibition at 31.25 µg/mL (Candida albicans [22]): 9.84%
inhibition at 3.9 µg/mL (Candida albicans [23]): 0%
inhibition at 62.5 µg/mL (Cryptococcus neoformans [24]): 9.28%
inhibition at 250 µg/mL (Candida albicans [25]): 15%
